Active and inactive are the calls of the source. No cut-off for these calls is given here.
Tests used:
[1] = tested on: HepG2; assay: Reversal of P-glycoprotein-mediated drug resistance in human HepG2 cells assessed as increase in sensitivity at 25.2 uM in presence of doxorubicin; type: cell-based
How it was run: (§1)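 SRB growth-inhibition assay in HepG2 or doxorubicin-selected Pgp-overexpressing HepG2/Dox cells. Cells grown in RPMI 1640 with 10% FBS at 37 °C, 5% CO2. HepG2/Dox cells kept in 1.2 µM doxorubicin and grown drug-free for at least 7 days before use. IC50 of anticancer drug determined with or without modulator. Sensitivity fold = IC50 ratio. At least three repeats, mean ± SD.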

[2] = tested on: HepG2/Dox; assay: Reversal of P-glycoprotein-mediated multidrug resistance in human HepG2/Dox cells assessed as increase in sensitivity at 25.2 uM in presence of doxorubicin; type: cell-based; how it was run: as §1
[3] = tested on: HepG2; assay: Reversal of P-glycoprotein-mediated drug resistance in human HepG2 cells assessed as increase in sensitivity at 25.2 uM in presence of paclitaxel; type: cell-based; how it was run: as §1
[4] = Effect on doxorubicin-induced cell cycle arrest in multidrug resistance human HepG2/Dox cells assessed as accumulation in S phase at 20 ug/ml; type: functional
How it was run: (§2)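 Flow-cytometric cell-cycle profiling. About 2 × 10^5 cells were seeded per dish and left overnight, then exposed to medium with or without drug for 48 h. Cells were fixed in 70% EtOH at -20 °C overnight and treated with RNase A (100 µg/mL, 37 °C, 30 min). They were then stained with propidium iodide (40 µg/mL final) at room temperature for 5-10 min and read on a FACSCalibur.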

[5] = tested on: HepG2/Dox; assay: Reversal of P-glycoprotein-mediated multidrug resistance in human HepG2/Dox cells assessed as increase in sensitivity at 12.6 uM in presence of vinblastine; type: cell-based; how it was run: as §1
[6] = Cell cycle arrest in multidrug resistant human HepG2/Dox cells assessed as accumulation in subG1 phase at 20 ug/ml; type: functional, cell-based; how it was run: as §2
[7] = tested on: HepG2/Dox; assay: Inhibition of Pgp-mediated Rh123 accumulation in multidrug resistance human HepG2/Dox cells at 80 ug/ml; type: cell-based
How it was run: (§3)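 Rh-123 efflux. About 1 × 10^6 HepG2/Dox cells were loaded with 5 µg/mL Rh-123 at 37 °C for 1 h and washed in ice-cold PBS. They then effluxed for 1 h at 37 °C in dye-free medium with 0-80 µg/mL test agent, and retained fluorescence was read by flow cytometry. Percentage increase over control was calculated; verapamil 15 µM served as positive control. Three experiments, mean ± SD.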

[8] = Effect on doxorubicin-induced cell cycle arrest in multidrug resistance human HepG2/Dox cells assessed as accumulation in G0/G1 phase at 5 ug/ml; type: functional; how it was run: as §2
[9] = Effect on doxorubicin-induced cell cycle arrest in multidrug resistance human HepG2/Dox cells assessed as accumulation in G0/G1 phase at 20 ug/ml; type: functional; how it was run: as §2
[10] = Increase in doxorubicin uptake in multidrug resistance human HepG2/Dox cells assessed as cellular fluorescence at 40 ug/ml; type: functional
How it was run: (§4)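 Doxorubicin accumulation. About 1 × 10^6 HepG2/Dox cells in medium were given 10 µM doxorubicin with or without test agent and held at 37 °C for 40 min. Cells were washed in ice-cold PBS and fluorescence was read by flow cytometry. Increase (%) = 100 × (FT − FC)/FC; verapamil 10 µM served as positive control. Three experiments, mean ± SD.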

[11] = tested on: HepG2/Dox; assay: Reversal of P-glycoprotein-mediated multidrug resistance in human HepG2/Dox cells assessed as increase in sensitivity at 12.6 uM in presence of doxorubicin; type: cell-based; how it was run: as §1
[12] = Effect on doxorubicin-induced cell cycle arrest in multidrug resistance human HepG2/Dox cells assessed as accumulation in G2/M phase at 10 ug/ml; type: functional; how it was run: as §2
[13] = Cell cycle arrest in multidrug resistant human HepG2/Dox cells assessed as accumulation in G2/M phase at 20 ug/ml; type: functional, cell-based; how it was run: as §2
[14] = Effect on doxorubicin-induced cell cycle arrest in multidrug resistance human HepG2/Dox cells assessed as accumulation in G0/G1 phase at 10 ug/ml; type: functional; how it was run: as §2
[15] = Effect on doxorubicin-induced cell cycle arrest in multidrug resistance human HepG2/Dox cells assessed as accumulation in G2/M phase at 20 ug/ml; type: functional; how it was run: as §2
[16] = Effect on doxorubicin-induced cell cycle arrest in multidrug resistance human HepG2/Dox cells assessed as accumulation in S phase at 10 ug/ml; type: functional; how it was run: as §2
[17] = tested on: HepG2; assay: Growth inhibition of doxorubicin-sensitive human HepG2 cells at 80 uM; type: functional
How it was run: (§5)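 SRB growth assay. HepG2 and HepG2/Dox cells were grown in RPMI 1640 with 10% FBS at 37 °C and 5% CO2; resistant cells were kept drug-free for at least 7 days before use. IC50 was taken from the SRB assay, with at least three repeats, reported as mean ± SD.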

[18] = tested on: HepG2/Dox; assay: Reversal of P-glycoprotein-mediated multidrug resistance in human HepG2/Dox cells assessed as increase in sensitivity at 25.2 uM in presence of puromycin; type: cell-based; how it was run: as §1
[19] = Increase in doxorubicin uptake in multidrug resistance human HepG2/Dox cells assessed as cellular fluorescence at 20 ug/ml; type: functional; how it was run: as §4
[20] = Increase in doxorubicin uptake in multidrug resistance human HepG2/Dox cells assessed as cellular fluorescence at 10 ug/ml; type: functional; how it was run: as §4
[21] = tested on: HepG2; assay: Reversal of P-glycoprotein-mediated drug resistance in human HepG2 cells assessed as increase in sensitivity at 25.2 uM in presence of vinblastine; type: cell-based; how it was run: as §1
[22] = Effect on doxorubicin-induced cell cycle arrest in multidrug resistance human HepG2/Dox cells assessed as accumulation in G2/M phase at 5 ug/ml; type: functional; how it was run: as §2
[23] = Effect on doxorubicin-induced cell cycle arrest in multidrug resistance human HepG2/Dox cells assessed as accumulation in S phase at 5 ug/ml; type: functional; how it was run: as §2
[24] = tested on: HepG2/Dox; assay: Inhibition of Pgp-mediated Rh123 accumulation in multidrug resistance human HepG2/Dox cells at 40 ug/ml; type: cell-based; how it was run: as §3
[25] = Cell cycle arrest in multidrug resistant human HepG2/Dox cells assessed as accumulation in S phase at 20 ug/ml; type: functional, cell-based; how it was run: as §2
[26] = tested on: HepG2/Dox; assay: Reversal of P-glycoprotein-mediated multidrug resistance in human HepG2/Dox cells assessed as increase in sensitivity at 25.2 uM in presence of vinblastine; type: cell-based; how it was run: as §1
[27] = tested on: HepG2/Dox; assay: Reversal of P-glycoprotein-mediated multidrug resistance in human HepG2/Dox cells assessed as increase in sensitivity at 12.6 uM in presence of paclitaxel; type: cell-based; how it was run: as §1
[28] = tested on: HepG2/Dox; assay: Effect on P-glycoprotein expression in multidrug resistance human HepG2/Dox cells at 20 ug/ml after 72 hrs; type: functional, cell-based
How it was run: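 Western blot for Pgp. HepG2/Dox cells were incubated with 0, 5, 10 or 20 µg/mL test agent for 72 h, with untreated HepG2 as comparator. Lysates (50 µg total protein) were resolved on 10% SDS-PAGE and Pgp was detected by antibody labeling.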

[29] = Growth inhibition of multidrug resistant human HepG2/Dox cells at 80 uM; type: functional; how it was run: as §5
[30] = Effect on doxorubicin-induced cell cycle arrest in multidrug resistance human HepG2/Dox cells assessed as accumulation in subG1 phase at 5 ug/ml; type: functional; how it was run: as §2
[31] = Effect on doxorubicin-induced cell cycle arrest in multidrug resistance human HepG2/Dox cells assessed as accumulation in subG1 phase at 10 ug/ml; type: functional; how it was run: as §2
[32] = tested on: HepG2/Dox; assay: Reversal of P-glycoprotein-mediated multidrug resistance in human HepG2/Dox cells assessed as increase in sensitivity at 25.2 uM in presence of paclitaxel; type: cell-based; how it was run: as §1
[33] = Effect on doxorubicin-induced cell cycle arrest in multidrug resistance human HepG2/Dox cells assessed as accumulation in subG1 phase at 20 ug/ml; type: functional; how it was run: as §2
[34] = tested on: HepG2/Dox; assay: Reversal of P-glycoprotein-mediated multidrug resistance in human HepG2/Dox cells assessed as increase in sensitivity at 12.6 uM in presence of puromycin; type: cell-based; how it was run: as §1
[35] = Cell cycle arrest in multidrug resistant human HepG2/Dox cells assessed as accumulation in G0/G1 phase at 20 ug/ml; type: functional, cell-based; how it was run: as §2
[36] = tested on: HepG2; assay: Reversal of P-glycoprotein-mediated drug resistance in human HepG2 cells assessed as increase in sensitivity at 25.2 uM in presence of puromycin; type: cell-based; how it was run: as §1

C/C=C(\C)C(=O)O[C@@H]1[C@@H](OC(C)=O)[C@]2(C)[C@H](C(C)=O)CC[C@@]23O[C@]32CC[C@H]3C[C@@H](O[C@H]4C[C@@H](OC)[C@H](O[C@@H]5O[C@H](C)[C@@H](O)[C@@H](OC)[C@H]5O)[C@@H](C)O4)CC[C@]3(C)[C@@H]12 [TENACISSIMOSIDE A]
Ratio IC50 [1]: 1.1 | Ratio IC50 [2]: 17.9 | Ratio IC50 [3]: 1.1 | Activity [4]: 5.1% | Ratio IC50 [5]: 2.4 | Activity [6]: 3% | inhibition [7]: 90% | Activity [8]: 39.8% | Activity [9]: 8.9% | Activity [10]: 41% | Ratio IC50 [11]: 7.8 | Activity [12]: 63.6% | Activity [13]: 32% | Activity [14]: 24.9% | Activity [15]: 73% | Activity [16]: 6.3% | inhibition at 80 µM [17]: 50% | Ratio IC50 [18]: 11.2 | Activity [19]: 28% | Activity [20]: 18% | Ratio IC50 [21]: 1.1 | Activity [22]: 44.2% | Activity [23]: 6.8% | inhibition [24]: 50% | Activity [25]: 7.2% | Ratio IC50 [26]: 10 | Ratio IC50 [27]: 4.7 | Activity [28]: inactive | inhibition at 80 µM [29]: 50% | Activity [30]: 3.5% | Activity [31]: 3.5% | Ratio IC50 [32]: 5.8 | Activity [33]: 7.6% | Ratio IC50 [34]: 7 | Activity [35]: 49.3% | Ratio IC50 [36]: 1.1

From ChEMBL document CHEMBL1157421, “Tenacigenin B derivatives reverse P-glycoprotein-mediated multidrug resistance inHepG2/Dox cells” (J Nat Prod, 2008)
